Test results from ChEMBL document CHEMBL1795235, “Quercetin diacylglycoside analogues showing dual inhibition of DNA gyrase and topoisomerase IV as novel antibacterial agents” (J Med Chem, 2011).
Converted amounts (≈) assume the structure as drawn.

Legend:
Staphylococcus aureus [1] = experiment: Antibacterial activity against methicillin-susceptible Staphylococcus aureus 209P after 24 hrs by microdilution method; type: functional
How it was run: (§1)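 Broth microdilution in Mueller-Hinton broth with 0.85% NaCl, inoculum about 10^5 CFU per 100 μL. Compounds were diluted in water from 25.6 mg/mL stocks to final 2-fold series of 0.062–128 μg/mL. Plates were incubated 24 h at 35 °C. MIC was the lowest concentration at which all triplicate wells were clear, from three independent determinations.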

Enterococcus [2] = experiment: Antibacterial activity against vancomycin resistant Enterococcus FN-1 after 24 hrs by microdilution method; type: functional; details: FN-1, 24 h; how it was run: as §1
Enterococcus [3] = experiment: Antibacterial activity against vancomycin resistant Enterococcus NCTC 12201 after 24 hrs by microdilution method; type: functional; details: NCTC 12201, 24 h; how it was run: as §1
Staphylococcus aureus [4] = experiment: Antibacterial activity against vancomycin-intermediate Staphylococcus aureus Mu50 after 24 hrs by microdilution method; type: functional; details: Mu50, 24 h; how it was run: as §1
Staphylococcus aureus [5] = experiment: Antibacterial activity against methicillin-resistant Staphylococcus aureus OM481 after 24 hrs by microdilution method; type: functional; details: OM481, 24 h; how it was run: as §1
Staphylococcus aureus [6] = experiment: Antibacterial activity against methicillin-resistant Staphylococcus aureus OM584 after 24 hrs by microdilution method; type: functional; details: OM584, 24 h; how it was run: as §1
Staphylococcus aureus [7] = experiment: Antibacterial activity against methicillin-resistant Staphylococcus aureus N315 after 24 hrs by microdilution method; type: functional; details: N315, 24 h; how it was run: as §1
Staphylococcus aureus [8] = experiment: Antibacterial activity against methicillin-resistant Staphylococcus aureus COL after 24 hrs by microdilution method; type: functional; how it was run: as §1
Streptococcus pneumoniae = experiment: Antibacterial activity against Streptococcus pneumoniae R6 after 24 hrs by microdilution method; type: functional; details: R6, 24 h
How it was run: (§2)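 Broth microdilution in Mueller-Hinton broth with 0.85% NaCl, inoculum about 10^5 CFU per 100 μL. Compounds diluted from 25.6 mg/mL stocks in water to 2-fold series, final 0.062–128 μg/mL. […] Three independent determinations.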

[9] = Inhibition of Staphylococcus aureus DNA Topoisomerase 4-mediated decatenation of kDNA after 30 mins by densitometry
How it was run: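 Purchased S. aureus topoIV, one unit with 200 ng kDNA, 37 °C, 30 min. Products resolved on 1.0% agarose in TAE. IC50 of decatenation from densitometry by interpolation equation, at least three determinations.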

[10] = Inhibition of Escherichia coli DNA topoisomerase 4 subunit ParC/DNA topoisomerase 4 subunit ParE-mediated decatenation of kDNA by densitometry
How it was run: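 Purchased E. coli topoIV kit enzyme, one unit with 200 ng kDNA, 37 °C, 30 min. Buffer: 50 mM HEPES-KOH pH 7.6, 5 mM magnesium acetate, 100 mM potassium glutamate, 10 mM DTT, 1 mM ATP, 40% glycerol. Gel on 1.0% agarose in TAE. IC50 of decatenation from densitometry by interpolation equation, at least three determinations.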

Pseudomonas aeruginosa = experiment: Antibacterial activity against Pseudomonas aeruginosa PAO1 after 24 hrs by microdilution method; type: functional; details: PAO1, 24 h; how it was run: as §2
Escherichia coli = experiment: Antibacterial activity against Escherichia coli K-12 after 24 hrs by microdilution method; type: functional; details: K-12, 24 h; how it was run: as §2
[11] = Inhibition of Escherichia coli DNA gyrase assessed as inhibition of pBR322 supercoiling by densitometry
How it was run: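 One unit of E. coli gyrase with 0.5 μg relaxed pBR322 DNA, 37 °C, 30 min. Stopped with sucrose/EDTA dye, run on 1.0% agarose in TAE. IC50 from densitometry via log-interpolation equation.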

| Compound | MIC (Staphylococcus aureus [1]) [mg/L] | MIC (Enterococcus [2]) [mg/L] | MIC (Enterococcus [3]) [mg/L] | MIC (Staphylococcus aureus [4]) [mg/L] | MIC (Staphylococcus aureus [5]) [mg/L] | MIC (Staphylococcus aureus [6]) [mg/L] | MIC (Staphylococcus aureus [7]) [mg/L] | MIC (Staphylococcus aureus [8]) [mg/L] | MIC (Streptococcus pneumoniae) [mg/L] | IC50 [9] [µM] | IC50 [10] [µM] | MIC (Pseudomonas aeruginosa) [mg/L] | MIC (Escherichia coli) [mg/L] | IC50 [11] [µM] |
| --- | --- | --- | --- | --- | --- | --- | --- | --- | --- | --- | --- | --- | --- | --- |
| O=C(Cc1ccc(F)cc1)O[C@H]1[C@H](Oc2c(-c3ccc(O)c(O)c3)oc3cc(O)cc(O)c3c2=O)O[C@H](CO)[C@@H](O)[C@@H]1OC(=O)Cc1ccc(F)cc1 | 1 (≈ 1.36 µM) | 2 (≈ 2.72 µM) | 4 (≈ 5.43 µM) | 1 (≈ 1.36 µM) | 2 (≈ 2.72 µM) | 2 (≈ 2.72 µM) | 1 (≈ 1.36 µM) | 4 (≈ 5.43 µM) | 1 (≈ 1.36 µM) | 1.45 | 10.1 | – | – | – |
| O=C(CCc1ccc(F)cc1)O[C@H]1[C@H](Oc2c(-c3ccc(O)c(O)c3)oc3cc(O)cc(O)c3c2=O)O[C@H](CO)[C@@H](O)[C@@H]1OC(=O)CCc1ccc(F)cc1 | 0.25 (≈ 0.327 µM) | 1 (≈ 1.31 µM) | 1 (≈ 1.31 µM) | 1 (≈ 1.31 µM) | 2 (≈ 2.62 µM) | 2 (≈ 2.62 µM) | 0.25 (≈ 0.327 µM) | 1 (≈ 1.31 µM) | 0.5 (≈ 0.654 µM) | 0.69 | 10.4 | – | – | – |
| CO[C@@H]1[C@@H](OC(N)=O)[C@@H](O)[C@H](Oc2ccc3c(O)c(NC(=O)c4ccc(O)c(CC=C(C)C)c4)c(=O)oc3c2C)OC1(C)C [NOVOBIOCIN] | 0.13 (≈ 0.212 µM) | > 128 | 2 (≈ 3.26 µM) | 8 (≈ 13.1 µM) | 0.25 (≈ 0.408 µM) | 0.25 (≈ 0.408 µM) | 0.13 (≈ 0.212 µM) | 0.25 (≈ 0.408 µM) | 0.25 (≈ 0.408 µM) | – | 0.11 | 8 (≈ 13.1 µM) | 8 (≈ 13.1 µM) | – |
| CCCc1ccc(C(=O)O[C@H]2[C@H](Oc3c(-c4ccc(O)c(O)c4)oc4cc(O)cc(O)c4c3=O)O[C@H](CO)[C@@H](O)[C@@H]2OC(=O)c2ccc(CCC)cc2)cc1 | 1 (≈ 1.32 µM) | 2 (≈ 2.64 µM) | 4 (≈ 5.29 µM) | 1 (≈ 1.32 µM) | 2 (≈ 2.64 µM) | 2 (≈ 2.64 µM) | 1 (≈ 1.32 µM) | 4 (≈ 5.29 µM) | 1 (≈ 1.32 µM) | 1.83 | 11.8 | – | – | – |
| CC(=O)OC[C@H]1O[C@@H](Oc2c(-c3ccc(O)c(O)c3)oc3cc(O)cc(O)c3c2=O)[C@H](OC(C)=O)[C@@H](OC(C)=O)[C@H]1OC(C)=O | 64 (≈ 101 µM) | 32 (≈ 50.6 µM) | 32 (≈ 50.6 µM) | 64 (≈ 101 µM) | 32 (≈ 50.6 µM) | 32 (≈ 50.6 µM) | 64 (≈ 101 µM) | 128 (≈ 202 µM) | 64 (≈ 101 µM) | – | – | > 128 | > 128 | – |
| O=c1c(O)c(-c2ccc(O)c(O)c2)oc2cc(O)cc(O)c12 [QUERCETIN] | > 128 | > 128 | > 128 | > 128 | > 128 | > 128 | > 128 | > 128 | > 128 | – | 6.42 | > 128 | 64 (≈ 212 µM) | 0.14 |
| O=C(O[C@H]1[C@H](Oc2c(-c3ccc(O)c(O)c3)oc3cc(O)cc(O)c3c2=O)O[C@H](CO)[C@@H](O)[C@@H]1OC(=O)c1ccc(F)cc1)c1ccc(F)cc1 | 1 (≈ 1.41 µM) | 2 (≈ 2.82 µM) | 4 (≈ 5.65 µM) | 1 (≈ 1.41 µM) | 2 (≈ 2.82 µM) | 2 (≈ 2.82 µM) | 1 (≈ 1.41 µM) | 4 (≈ 5.65 µM) | 1 (≈ 1.41 µM) | 1.21 | 10.8 | – | – | – |
| CN[C@H](CC(C)C)C(=O)N[C@H]1C(=O)N[C@@H](CC(N)=O)C(=O)N[C@H]2C(=O)N[C@H]3C(=O)N[C@H](C(=O)N[C@H](C(=O)O)c4cc(O)cc(O)c4-c4cc3ccc4O)[C@H](O)c3ccc(c(Cl)c3)Oc3cc2cc(c3O[C@@H]2O[C@H](CO)[C@@H](O)[C@H](O)[C@H]2O[C@H]2C[C@](C)(N)[C@H](O)[C@H](C)O2)Oc2ccc(cc2Cl)[C@H]1O [VANCOMYCIN] | 0.25 (≈ 0.173 µM) | > 128 | > 128 | 8 (≈ 5.52 µM) | 0.25 (≈ 0.173 µM) | 0.25 (≈ 0.173 µM) | 0.25 (≈ 0.173 µM) | 0.25 (≈ 0.173 µM) | 0.25 (≈ 0.173 µM) | – | – | – | – | – |
| O=C(CCc1ccc(O)cc1)O[C@H]1[C@H](Oc2c(-c3ccc(O)c(O)c3)oc3cc(O)cc(O)c3c2=O)O[C@H](CO)[C@@H](O)[C@@H]1OC(=O)CCc1ccc(O)cc1 | 1 (≈ 1.31 µM) | 2 (≈ 2.63 µM) | 4 (≈ 5.26 µM) | 1 (≈ 1.31 µM) | 2 (≈ 2.63 µM) | 2 (≈ 2.63 µM) | 1 (≈ 1.31 µM) | 4 (≈ 5.26 µM) | 1 (≈ 1.31 µM) | 1.98 | 11.8 | – | – | – |
